Screens deposited in PubChem BioAssay by Broad Institute.
DENV2 CPE: DENV2-induced cell death inhibition | DENV2-infected cells, cytopathic effect rescue, plate reader | CPE inhibition, % at 9.99 µM | 1.7% of 350,000 active | AID 651640; in the data active = CPE inhibition above about 20%, passing the limit was not always enough; tested in BHK-21 cells
PglD DTNB: inhibitors of Campylobacter jejuni PglD acetyltransferase | purified PglD enzyme, DTNB colorimetric CoA detection | inhibition, % at 12.5 µM | 0.098% of 360,000 active; in the data active = inhibition above about 16%, passing the limit was not always enough
FGF22 binding: FGF22 (human) thermal shift binding. 1.5% of 340,000 active. Q9HCT0. AID 651658. activity (Tm shift, normalised), % at 9.99 µM. recombinant FGF22 thermal shift, SYPRO orange fluorescence; percent of sucrose octasulfate shift, DMSO zero;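 active = mean Tm shift, scaled 0 neutral to 100 positive control, at about 1.3% or above, every replicate too, limit read from the data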
Target sequence (Q9HCT0 whole entry, looked up): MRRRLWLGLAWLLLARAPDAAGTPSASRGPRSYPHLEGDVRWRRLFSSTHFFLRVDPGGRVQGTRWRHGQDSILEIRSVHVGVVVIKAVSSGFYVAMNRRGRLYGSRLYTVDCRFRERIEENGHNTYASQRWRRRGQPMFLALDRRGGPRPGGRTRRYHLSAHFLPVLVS
E-sel inducer: E-selectin induction on HUVECs; HUVEC E-selectin immunofluorescence imaging; normalized: neutral wells 0, TNF-alpha wells 100; AID 686992; 0.37% of 260,000 active; P16581; activation, % at 7.58 µM;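 active = mean E-selectin-positive cell signal at least 10% of the positive control, reached in at least 60% of replicates, without over 20% cell loss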
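Read-out basis: % PE-positive cells; Test system: HUVEC primary endothelial cells; Technique: immunofluorescence imaging; Dosing: single-point compound dose.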
Statin myotox sup: protects C2C12 myotubes from simvastatin toxicity; AID 602340; rescue of ATP level, % at 7.49 µM; 0.78% of 330,000 active; ATP luminescence, 48 h; scaled: DMSO 0, geranylgeraniol control 100;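 active = mean ATP rescue above about 67%, or every replicate alone reaching that limit, limit read from the data, passing the limit was not always enough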;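 also: myotubes were challenged with 10 µM simvastatin during compound exposure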
Xi reactivation: X-chromosome reactivation activator. XiGFP mouse fibroblasts, % GFP-positive cells imaging, 3 d; cells co-treated with 5-aza-dC sensitizer; scaled so ellipticine positive control = 100%. activation, % at 7.58 µM. 0.055% of 360,000 active;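 active = mean normalized replicate activation at least 10% and every replicate at or above 10%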
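Assay system: SV40-immortalized XiGFP fibroblast cells, line 68-5-11; buffer or medium: DMEM plus 5-aza-dC sensitizer; compound: one concentration, pinned; timing: compounds 3 days, fix/stain 15 min at room temperature; benchmarks: positive control ellipticine, 6 µM final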
Hits are given with their value; ! = not active in a repeat. Rows were chosen to be rich in hits. Some 3.3% of all compounds tested hit in one or more screens of this group.

`CO[C@@H]1CN(C)C(=O)c2ccc(NC(=O)C3CC3)cc2OC[C@H](C)N(Cc2nccs2)C[C@H]1C` gave DENV2 CPE inactive, PglD DTNB inactive, FGF22 binding inactive, E-sel inducer inactive, Statin myotox sup inactive and Xi reactivation inactive.
For O=C(C[C@H]1C[C@@H]2c3cc(NC(=O)c4cccnc4)ccc3O[C@@H]2[C@@H](CO)O1)NCCc1ccccc1 the results were DENV2 CPE inconclusive, PglD DTNB inactive, FGF22 binding inactive, E-sel inducer inactive, Statin myotox sup inactive and Xi reactivation inactive.
`CCOC(=O)N(C)C[C@@H]1OCc2ccccc2-c2ccccc2C(=O)N([C@@H](C)CO)C[C@H]1C` gave DENV2 CPE inactive, PglD DTNB inactive, FGF22 binding inactive, E-sel inducer inactive and Xi reactivation inactive.
C[C@@H]1CN([C@@H](C)CO)C(=O)c2cc(C3=CCCCC3)cnc2O[C@H]1CN(C)C(=O)NC1CCCC1 was read as DENV2 CPE inactive, PglD DTNB inactive, FGF22 binding inactive, E-sel inducer 117, Statin myotox sup inactive and Xi reactivation inactive.
Screening COC(=O)C1=C(C)N(C)C(=NCc2ccc(OC)cc2)NC1c1ccc(F)cc1 (stereo not given) returned DENV2 CPE 50.5, FGF22 binding inactive, E-sel inducer inactive and Xi reactivation inactive.
`COC(=O)N1CCCCC1c1cc(C(=O)Nc2ccc(OC)cc2C)no1` (stereo not given) gave DENV2 CPE 50.6, PglD DTNB inactive, FGF22 binding inactive, E-sel inducer inactive, Statin myotox sup inactive and Xi reactivation inactive.
`O=C(CNC(=O)c1ccc(Br)cc1)N/N=C/c1cccnc1` gave DENV2 CPE inactive, PglD DTNB inactive, FGF22 binding inactive, Statin myotox sup 109 and Xi reactivation inactive.
`Cc1cc(C)n(C(=O)c2cc3ccccc3c(=O)o2)n1` gave PglD DTNB inactive and Statin myotox sup 93.
For Cc1noc(C)c1NC(=O)N[C@H]1C=C[C@@H](CC(=O)N2CCN(C)CC2)O[C@@H]1CO the results were DENV2 CPE inactive, PglD DTNB inactive, FGF22 binding inactive, E-sel inducer inactive, Statin myotox sup inactive and Xi reactivation inactive.
For C[C@H](NC(=O)CCCOc1ccc(Cl)cc1Cl)c1nnc2ccccn12 the results were DENV2 CPE 41, PglD DTNB inactive, FGF22 binding inactive, E-sel inducer inactive, Statin myotox sup inactive and Xi reactivation inactive.
Screening C[C@@H]1CN([C@@H](C)CO)C(=O)c2cc(NC(=O)CCC(F)(F)F)ccc2O[C@@H](C)CCCCO[C@@H]1CN(C)C(=O)Nc1ccc(C(F)(F)F)cc1 returned DENV2 CPE inactive, PglD DTNB inactive, FGF22 binding inactive, E-sel inducer inactive and Xi reactivation inactive.
C[C@H]1CN([C@@H](C)CO)C(=O)CCCn2nncc2CO[C@H]1CN(C)CC1CCCCC1 was read as DENV2 CPE inactive, PglD DTNB inactive, FGF22 binding inactive, E-sel inducer inactive, Statin myotox sup inactive and Xi reactivation inactive.
For COc1cc(/C=C2\C(=N)N3N=C(S(C)(=O)=O)SC3=NC2=O)cc(OC)c1OCCOc1cccc(C)c1 the results were DENV2 CPE inactive, PglD DTNB inactive, FGF22 binding 2.0, Statin myotox sup inactive and Xi reactivation inactive.
CCC(=O)N1CCC2(CC1)CN(S(C)(=O)=O)[C@H](CO)c1c2c2ccc(OC)cc2n1C was read as DENV2 CPE inactive, FGF22 binding inactive, E-sel inducer inactive and Xi reactivation inactive.
Screening C[C@@H]1CN([C@@H](C)CO)C(=O)c2cc(N(C)C)ccc2O[C@H]1CN(C)C(=O)Nc1ccc(F)cc1 returned DENV2 CPE 35, PglD DTNB inactive, FGF22 binding inactive, Statin myotox sup inactive and Xi reactivation inactive.
Screening C[C@H](CO)N1C[C@H](C)[C@@H](CN(C)Cc2ccccc2)Oc2ccc(NC(=O)Cc3cn(C)c4ccccc34)cc2CC1=O returned DENV2 CPE inactive, PglD DTNB inactive, FGF22 binding inactive, E-sel inducer inactive, Statin myotox sup inactive and Xi reactivation inactive.
`CCCN(C)C[C@@H]1OCCCC[C@@H](C)Oc2ccc(NS(=O)(=O)c3cn(C)cn3)cc2C(=O)N([C@@H](C)CO)C[C@@H]1C` gave DENV2 CPE inactive, PglD DTNB inactive, FGF22 binding inactive, E-sel inducer inactive, Statin myotox sup inactive and Xi reactivation inactive.
O=c1c([N+](=O)[O-])c(NCCN2CCCCCC2)c2ccccc2n1-c1ccccc1 was read as DENV2 CPE inactive, FGF22 binding 43 and Xi reactivation inactive.
Cc1noc(C)c1C(=O)N(C)C[C@H]1OCc2ccccc2-c2ccccc2C(=O)N([C@@H](C)CO)C[C@H]1C was read as Xi reactivation inactive.
`C[C@@H]1CN([C@@H](C)CO)C(=O)c2cc(NS(=O)(=O)c3ccc(Cl)cc3)ccc2O[C@@H]1CN(C)C(=O)NC1CCCCC1` gave DENV2 CPE inactive, PglD DTNB inactive, FGF22 binding inactive, E-sel inducer inactive, Statin myotox sup inactive and Xi reactivation inactive.
Cc1cc(S(=O)(=O)NC2CCCCC2)ccc1OCC(=O)N1CCOCC1 was read as DENV2 CPE inactive and FGF22 binding inactive.
`CN(C)CC(=O)N1CC[C@@H]2[C@@H](CO)N(C)c3ccc(Br)cc3[C@@H]21` gave DENV2 CPE inactive, PglD DTNB inactive, FGF22 binding inactive, E-sel inducer inconclusive, Statin myotox sup inactive and Xi reactivation inactive.
For CN(Cc1ccccc1)S(=O)(=O)c1ccc(Cl)c(C(=O)OCC(=O)NC2CCS(=O)(=O)C2)c1 (stereo not given) the results were DENV2 CPE 32.3, PglD DTNB inactive, FGF22 binding inactive, E-sel inducer inactive, Statin myotox sup inactive and Xi reactivation inactive.
`COc1ccc(C(=O)NNC(=O)CSc2nnc(C)n2CC2CCCO2)cc1` (stereo not given) gave DENV2 CPE inactive, PglD DTNB inactive, FGF22 binding 43.5, Statin myotox sup inactive and Xi reactivation inactive.
`NC(=O)C(=O)N/N=C/c1c[nH]c2ccc(Br)cc12` gave DENV2 CPE inactive, FGF22 binding inactive and Xi reactivation inactive.
CCOc1ccc(NC(=O)c2ccc(NC(=S)NC3CC3)cc2)cc1 was read as PglD DTNB inactive, FGF22 binding 1.9 and Xi reactivation inactive.
